Measured values from PMC11978860 (Nature Communications, 2025).

Key:
Assay type in all cases: in vivo, Drosophila melanogaster
[1] = tested on: Tip60-RNAi knockdown Drosophila larvae; conditions: oral in food; for Performance in rescuing locomotor defects (in words): compared to CTB
[2] = tested on: Tip60-RNAi-2 Drosophila larvae; test: Larval locomotor assay in second Tip60-RNAi line; conditions: 100 uM, line crossing in 30 seconds
In short: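 elavC155-Gal4 × UAS-Tip60 RNAi-2 progeny (w1118 background) are reared from hatching on food containing the test compound in DMSO (final DMSO ≤0.01%) or vehicle. Wandering third-instar larvae are rinsed and placed on a 2.5% agar plate over a 0.5 cm × 0.5 cm grid. After 1 min acclimation, head line crossings are counted over 30 s. Analysis is one-way ANOVA with Dunnett's comparisons.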

[3] = tested on: AD-associated APP Drosophila third-instar larvae; test: Larval locomotor assay in AD-associated APP model
In short: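 elavC155-Gal4/UAS-APP larvae (w1118 background), with parental crosses set on food containing the test compound in DMSO (final DMSO ≤0.01%) or DMSO alone, so larvae feed from hatching. Wandering third instars of either sex are rinsed in distilled water, placed on 2.5% agar over a 0.5 cm grid, and acclimated 1 min. Read-outs are speed (mm/s, video tracking) and head line crossings in 30 s. Analysis is one-way ANOVA with Dunnett's test.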

| SMILES | Performance in rescuing locomotor defects (in words) [1] | further results |
| --- | --- | --- |
| Cn1cc(C(=O)COc2ccccc2C(=O)Nc2ccc(Cl)c(C(F)(F)F)c2)cn1 [C1, N-[4-chloro-3-(trifluoromethyl)phenyl]-2-[2-(1-methyl-1H-pyrazol-4-yl)-2-oxoethoxy]benzamide] | low-performing | – |
| COC(=O)CCC(=O)COc1ccccc1C(=O)Nc1ccc(Cl)c(C(F)(F)F)c1 [C2, Methyl 5-(2-{[4-chloro-3-(trifluoromethyl)phenyl]carbamoyl}phenoxy)-4-oxopentanoate] | highest performers | Rescue of locomotor deficits (in words) [2]: rescued locomotor deficits; Sustained effects to complete the assay and reach the wall (in words) [3]: sustained effects; Concentration significantly rescuing larval locomotor ability ([3]; oral in food): ≥ 50 µM |
| O=C(Nc1ccc(Cl)c(C(F)(F)F)c1)c1ccccc1OCC(=O)N1CCNC1=O [C4, N-[4-Chloro-3-(trifluoromethyl)phenyl]-2-[2-oxo-2-(2-oxo-1-imidazolidinyl)ethoxy]benzamide] | no effect | – |
| CCOCCC(O)COc1ccccc1C(=O)Nc1ccc(Cl)c(C(F)(F)F)c1 (stereo not shown) [C5, N-[4-Chloro-3-(trifluoromethyl)phenyl]-2-(4-ethoxy-2-hydroxybutoxy)benzamide] | highest performers | – |
| CC(C)CNC(=O)COc1ccccc1C(=O)Nc1ccc(Cl)c(C(F)(F)F)c1 [C6, N-[4-Chloro-3-(trifluoromethyl)phenyl]-2-[2-(isobutylamino)-2-oxoethoxy]benzamide] | low-performing | – |
| O=C(Nc1ccc(Cl)c(C(F)(F)F)c1)c1ccccc1OCC(=O)C1CCOCC1 [C7, N-[4-Chloro-3-(trifluoromethyl)phenyl]-2-[2-oxo-2-(tetrahydro-2H-pyran-4-yl)ethoxy]benzamide] | low-performing | – |
| CNC(=O)NC(=O)COc1ccccc1C(=O)Nc1ccc(Cl)c(C(F)(F)F)c1 [C8, N-[4-Chloro-3-(trifluoromethyl)phenyl]-2-{2-[(methylcarbamoyl)amino]-2-oxoethoxy}benzamide] | highest performers | – |
| COC(=O)CNC(=O)COc1ccccc1C(=O)Nc1ccc(Cl)c(C(F)(F)F)c1 [C9, Methyl N-[(2-{[4-chloro-3-(trifluoromethyl)phenyl]carbamoyl}phenoxy)acetyl]glycinate] | low-performing | – |
| O=C(COc1ccccc1C(=O)Nc1ccc(Cl)c(C(F)(F)F)c1)NCC1CC1 [C10, N-[4-Chloro-3-(trifluoromethyl)phenyl]-2-{2-[(cyclopropylmethyl)amino]-2-oxoethoxy}benzamide] | low-performing | – |
| CCOc1ccccc1C(=O)Nc1ccc(Cl)c(C(F)(F)F)c1 [CTB, N-[4-chloro-3-(trifluoromethyl)phenyl]-2-ethoxybenzamide, reference compound] | – | Rescue of locomotor ability (in words) ([1]; 10 to 100 μM): significant rescue |
